From BindingDB's records for doi:10.1016/j.bmc.2007.11.023 (2008)

Biological target: Mitochondrial complex I; NADH oxidoreductase (Bos taurus, UniProt P25708+P52505)
Test: Inhibition of NADH-ubiquinone oxidoreductase assessed as NADH oxidase activity in bovine heart submitochondrial particles
How it was run: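 Bovine heart submitochondrial particles (sonicated mitochondria isolated by differential centrifugation) in air-saturated 75 mM sodium potassium phosphate, pH 7.4, with 1 mM each EDTA and MgCl2, at 30 °C and 42–219 µg/mL protein. Compounds added in methanol (≤2% v/v) and preincubated 4 min. The reaction is started with 0.16 mM NADH (final). Oxidation is followed over 4 min as A340 decrease. Means of 2–4 independent experiments.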

Mitochondrial complex I; NADH oxidoreductase, sequence (P25708 21-464 limits assumed, other chains not shown): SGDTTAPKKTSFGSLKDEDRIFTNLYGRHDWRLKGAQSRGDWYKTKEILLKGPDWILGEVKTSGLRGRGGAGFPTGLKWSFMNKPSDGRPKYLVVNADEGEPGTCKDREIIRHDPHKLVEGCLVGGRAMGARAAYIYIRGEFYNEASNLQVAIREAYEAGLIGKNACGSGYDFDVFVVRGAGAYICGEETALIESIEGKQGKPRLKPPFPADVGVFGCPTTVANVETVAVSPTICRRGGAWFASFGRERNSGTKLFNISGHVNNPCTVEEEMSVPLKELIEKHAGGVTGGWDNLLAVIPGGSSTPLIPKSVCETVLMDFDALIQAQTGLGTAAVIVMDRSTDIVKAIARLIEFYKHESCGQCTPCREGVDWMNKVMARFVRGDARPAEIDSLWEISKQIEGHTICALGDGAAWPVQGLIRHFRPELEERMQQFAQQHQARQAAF

| SMILES | IC50 [µM] |
| --- | --- |
| CCCC1(O)C(=O)C(C)C(=O)N=C1C=CC(C)C/C=C/C(C)C (configuration not stated) [IROMYCIN E] | > 25.3 |
| CCCC1C(=O)C(C)(O)C(=O)N=C1C=CC(C)C/C=C/C(C)C (configuration not stated) [IROMYCIN F] | > 25.3 |
